Results as given in ChEMBL document CHEMBL1255290, “Characterization of a novel human immunodeficiency virus type 1 protease inhibitor, A-790742” (Antimicrob Agents Chemother, 2008).
pEC50: −log10 of the molar value.

Key:
[1] = system: Human immunodeficiency virus 1; assay: Antiviral activity against HIV1 P15 infected in human MT4 cells derived from viral passages with A-790742 harboring protease L33L/F, K45I, V82L, and I84V mutation assessed as reduction in viral cytopathogenicity treated 1 hr post infection measured 5 days post infection by MTT assay relative to wild type HIV1 pNL4-3; type: functional
Outline: (§1)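 For the assay, 10⁶ MT-4 cells were infected at MOI 0.003, washed after 1 h, and plated at 10⁴ cells/well with eight serial compound dilutions in triplicate (0.5% DMSO final). MTT cytopathic read-out at day 5; EC50 from dose-response fitting.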

[2] = system: Human immunodeficiency virus 1; assay: Antiviral activity against HIV1 clone2 infected in HEK293 cells harboring A-790742-selected protease V82L mutation assessed as reduction in viral replication by luciferase reporter gene assay relative to wild type HIV1 pNL4-3; type: functional
Outline: (§2)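 Single-cycle assay: HEK-293 cells were cotransfected with luciferase-reporter HIV-1 protease clones plus a VSV-G expression vector. After 4 h, cells were replated at 2 × 10⁴/well over serial inhibitor dilutions in triplicate. Pseudovirus collected at 48 h infected fresh HEK-293 (10⁴/well). Luciferase read 48 h later gave % inhibition versus untreated and EC50. Fold change against WT pNL4-3-Luc (clones 1-4) or RF-Luc (clone 5) is the mean of three experiments.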

[3] = system: Human immunodeficiency virus 1; assay: Antiviral activity against HIV1 P21 infected in human MT4 cells derived from viral passages with A-790742 harboring protease L23I, L33F, K45I, A71A/V, V77I, V82L, and I84V mutation assessed as reduction in viral cytopathogenicity treated 1 hr post infection measured 5 days post infection by MTT assay relative to wild type HIV1 pNL4-3; type: functional; outline: as §1
[4] = system: Human immunodeficiency virus 1; assay: Antiviral activity against HIV1 clone5 infected in HEK293 cells harboring A-790742-selected protease L63P, A71V, and V82G mutation assessed as reduction in viral replication by luciferase reporter gene assay relative to wild type HIV1 RF; type: functional; outline: as §2
[5] = system: Human immunodeficiency virus 1; assay: Antiviral activity against HIV1 clone4 infected in HEK293 cells harboring A-790742-selected protease L33F, A71V, G73S, V77I, V82L, and I84V mutation assessed as reduction in viral replication by luciferase reporter gene assay relative to wild type HIV1 pNL4-3; type: functional; outline: as §2
[6] = system: Human immunodeficiency virus 1; assay: Antiviral activity against HIV1 P13 infected in human MT4 cells derived from viral passages with A-790742 harboring protease M46I, L63P, A71V, and V82G mutation assessed as reduction in viral cytopathogenicity treated 1 hr post infection measured 5 days post infection by MTT assay relative to wild type HIV1 RF; type: functional; outline: as §1
[7] = system: Human immunodeficiency virus 1; assay: Antiviral activity against HIV1 clone3 infected in HEK293 cells harboring A-790742-selected protease L33F, K45I, V82L, and I84V mutation assessed as reduction in viral replication by luciferase reporter gene assay relative to wild type HIV1 pNL4-3; type: functional; outline: as §2
[8] = system: Human immunodeficiency virus 1; assay: Antiviral activity against HIV1 P9 infected in human MT4 cells derived from viral passages with A-790742 harboring protease V82V/L and I84V mutation assessed as reduction in viral cytopathogenicity treated 1 hr post infection measured 5 days post infection by MTT assay relative to wild type HIV1 pNL4-3; type: functional; outline: as §1
[9] = system: Human immunodeficiency virus 1; assay: Antiviral activity against HIV1 clone1 infected in HEK293 cells harboring A-790742-selected protease I84V mutation assessed as reduction in viral replication by luciferase reporter gene assay relative to wild type HIV1 pNL4-3; type: functional; outline: as §2
[10] = system: Human immunodeficiency virus 1; assay: Antiviral activity against HIV1 B26 infected in human MT4 cells harboring protease L33F, K45I, M46I, I50V, I54V, A71V, and V82F mutation derived from viral passages with Lopinavir assessed as reduction in viral cytopathogenicity treated 1 hr post infection measured 5 days post infection by MTT assay; type: functional, organism-based; conditions: Human immunodeficiency virus 1, B26, MT4; outline: as §1
[11] = system: Human immunodeficiency virus 1; assay: Antiviral activity against HIV1 isolate 10 infected in human MT4 cells obtained from protease inhibitor-resistant patient harboring protease L10I, I13V, K20R, L33F, E35D, M36I, N37D, I54L, Q58E, I62V, L63P, A71V, V82A, I84V, L90M mutation derived from viral passages with Lopinavir assessed as reduction in viral cytopathogenicity treated 1 hr post infection measured 5 days post infection by MTT …; type: functional
[12] = system: Human immunodeficiency virus 1; assay: Antiviral activity against HIV1 isolate 6 infected in human MT4 cells obtained from protease inhibitor-resistant patient harboring protease L10I, L24I, M46I, I54V, K55R, Q58E, L63P, I64V, A71V, V82A, T91A mutation derived from viral passages with Lopinavir assessed as reduction in viral cytopathogenicity treated 1 hr post infection measured 5 days post infection by MTT assay relative to wild type …; type: functional
[13] = system: Human immunodeficiency virus 1; assay: Antiviral activity against HIV1 isolate 12 infected in human MT4 cells obtained from protease inhibitor-resistant patient harboring protease L10I, I13V, K20I, E35D, M36I, M46I, I50V, I54V, R57K, I62V, L63P, A71V, V82A, L89V, L90M, Q92K mutation derived from viral passages with Lopinavir assessed as reduction in viral cytopathogenicity treated 1 hr post infection measured 5 days post infection by …; type: functional
[14] = system: Human immunodeficiency virus 1; assay: Antiviral activity against HIV1 A17 infected in human MT4 cells harboring protease L10F, V32I, M46I, I47V, Q58E, and I84V mutation derived from viral passages with Lopinavir assessed as reduction in viral cytopathogenicity treated 1 hr post infection measured 5 days post infection by MTT assay; type: functional, organism-based; conditions: Human immunodeficiency virus 1, A17, MT4; outline: as §1
[15] = system: Human immunodeficiency virus 1; assay: Antiviral activity against HIV1 P25 infected in human MT4 cells harboring protease L10F, G16E, V32I, M46I, I47A, H69Y, I84V, and T91S mutation derived from viral passages with Lopinavir assessed as reduction in viral cytopathogenicity treated 1 hr post infection measured 5 days post infection by MTT assay; type: functional, organism-based; conditions: Human immunodeficiency virus 1, P25, MT4; outline: as §1
[16] = system: Human immunodeficiency virus 1; assay: Antiviral activity against HIV1 isolate 3 infected in human MT4 cells obtained from protease inhibitor-resistant patient harboring protease L10I, E35D, N37D, […], I54V, L63P, A71V, T74P, I84V, L90M, I93L mutation derived from viral passages with Lopinavir assessed as reduction in viral cytopathogenicity treated 1 hr post infection measured 5 days post infection by MTT assay relative to wild type …; type: functional
[17] = system: Human immunodeficiency virus 1; assay: Antiviral activity against HIV1 isolate 13 infected in human MT4 cells obtained from protease inhibitor-resistant patient harboring protease L10I, K14R, L33F, E34Q, R41K, K45R, M46I, I50V, K55R, L63P, A71V, G73T, V77I, V82A, L90M, I93L mutation derived from viral passages with Lopinavir assessed as reduction in viral cytopathogenicity treated 1 hr post infection measured 5 days post infection by …; type: functional
[18] = system: Human immunodeficiency virus 1; assay: Antiviral activity against wild-type HIV1 pNL4-3 infected in human MT4 cells assessed as reduction in viral cytopathogenicity treated 1 hr post infection measured 5 days post infection in absence of human serum by MTT assay; type: functional, organism-based; conditions: Human immunodeficiency virus 1, pNL4-3, MT4; outline: as §1
[19] = system: Human immunodeficiency virus 1; assay: Antiviral activity against HIV1 isolate 9 infected in human MT4 cells obtained from protease inhibitor-resistant patient harboring protease L10I, I15I/V, K20R, L33F, E35D, M36I, N37D, R41K, K43I, M46I, I54V, I62V, L63P, A71T, I72T, V82A, I84V, L90M, I93L mutation derived from viral passages with Lopinavir assessed as reduction in viral cytopathogenicity treated 1 hr post infection measured 5 days …; type: functional
[20] = system: Human immunodeficiency virus 1; assay: Antiviral activity against HIV1 isolate 7 infected in human MT4 cells obtained from protease inhibitor-resistant patient harboring protease L10I, M46M/L, G48V, I54V, L63P, A71V, I72M, V77I, V82A, L90M, I93L mutation derived from viral passages with Lopinavir assessed as reduction in viral cytopathogenicity treated 1 hr post infection measured 5 days post infection by MTT assay relative to wild …; type: functional
[21] = system: Human immunodeficiency virus 1; assay: Antiviral activity against HIV1 isolate 8 infected in human MT4 cells obtained from protease inhibitor-resistant patient harboring protease L10I, I13V, L33F, E34Q, R41K, M46I, I54V, K55R, R57K, Q58E, I62V, L63P, A71V, I72I/T, G73S, V82A, I84V, L90M mutation derived from viral passages with Lopinavir assessed as reduction in viral cytopathogenicity treated 1 hr post infection measured 5 days post …; type: functional
[22] = system: Human immunodeficiency virus 1; assay: Antiviral activity against wild-type HIV1 pNL4-3 infected in human MT4 cells assessed as reduction in viral cytopathogenicity treated 1 hr post infection measured 5 days post infection in presence of 50% human serum by MTT assay; type: functional, organism-based; conditions: Human immunodeficiency virus 1, pNL4-3, MT4
[23] = system: Human immunodeficiency virus 1; assay: Antiviral activity against HIV1 isolate 4 infected in human MT4 cells obtained from protease inhibitor-resistant patient harboring protease N37T, M46I, Q58E, I64V, T74K, V77I, V82F, L90M mutation derived from viral passages with Lopinavir assessed as reduction in viral cytopathogenicity treated 1 hr post infection measured 5 days post infection by MTT assay relative to wild type HIV1 pNL4-3; type: functional
[24] = system: Human immunodeficiency virus 1; assay: Antiviral activity against HIV1 isolate 11 infected in human MT4 cells obtained from protease inhibitor-resistant patient harboring protease L10I, I15V, K20R, E21Q, E35D, M36I, N37D, R41K, M46L, I54V, I62V, L63P, A71V, T74D, P79A, V82T, I84V, I85V, L90M, I93L mutation derived from viral passages with Lopinavir assessed as reduction in viral cytopathogenicity treated 1 hr post infection measured …; type: functional
[25] = system: Human immunodeficiency virus 1; assay: Antiviral activity against HIV1 isolate 5 infected in human MT4 cells obtained from protease inhibitor-resistant patient harboring protease L10F, I15V, M46I, L63P, A71V, I72L, V82T, I84V, I85V, L90M mutation derived from viral passages with Lopinavir assessed as reduction in viral cytopathogenicity treated 1 hr post infection measured 5 days post infection by MTT assay relative to wild type HIV1 …; type: functional
[26] = system: Human immunodeficiency virus 1; assay: Antiviral activity against wild-type HIV1 RF infected in human MT4 cells assessed as reduction in viral cytopathogenicity treated 1 hr post infection measured 5 days post infection in absence of human serum by MTT assay; type: functional, organism-based; conditions: Human immunodeficiency virus 1, RF; outline: as §1
[27] = system: Human immunodeficiency virus 1; assay: Antiviral activity against HIV1 isolate 2 infected in human MT4 cells obtained from protease inhibitor-resistant patient harboring protease L10I, I15V, G16E, K20R, E35D, M36I, R41K, I54A, R57K, Q61D, A71V, I72R, V82A, L89I, L90M, Q92K mutation derived from viral passages with Lopinavir assessed as reduction in viral cytopathogenicity treated 1 hr post infection measured 5 days post infection by …; type: functional

SMILES	Ratio EC50 [1]	Ratio EC50 [2]	Ratio EC50 [3]	Ratio EC50 [4]	Ratio EC50 [5]	Ratio EC50 [6]	Ratio EC50 [7]	Ratio EC50 [8]	Ratio EC50 [9]	pEC50 [15]	further results
CC(C)(C)NC(=O)[C@@H]1CN(Cc2cccnc2)CCN1C[C@@H](O)C[C@@H](Cc1ccccc1)C(=O)N[C@H]1c2ccccc2C[C@H]1O.O	5	1	14	76	2	31	5	3	1	–	–
Cc1c(O)cccc1C(=O)N[C@@H](CSc1ccccc1)[C@H](O)CN1C[C@H]2CCCC[C@H]2C[C@H]1C(=O)NC(C)(C)C	6	1	>93	203	2	67	3	5	1	–	–
COC(=O)N[C@H](C(=O)N[C@@H](Cc1ccccc1)[C@@H](O)CN(Cc1ccc(-c2ccccn2)cc1)NC(=O)[C@@H](NC(=O)OC)C(C)(C)C)C(C)(C)C [ATAZANAVIR]	14	1	145	39	16	31	34	6	1	6.45	pEC50 [10]: 7.29; Ratio EC50 [11]: 56; Ratio EC50 [12]: 15; Ratio EC50 [13]: 3; pEC50 [14]: 6.53; Ratio EC50 [16]: 89; Ratio EC50 [17]: 5; pEC50 [18]: 8.40; Ratio EC50 [19]: 22; Ratio EC50 [20]: 25; Ratio EC50 [21]: 32; pEC50 [22]: 7.96; Ratio EC50 [23]: 5; Ratio EC50 [24]: 43; Ratio EC50 [25]: 18; pEC50 [26]: 8.15; Ratio EC50 [27]: 172
Cc1cccc(C)c1OCC(=O)N[C@@H](Cc1ccccc1)[C@@H](O)C[C@H](Cc1ccccc1)NC(=O)[C@H](C(C)C)N1CCCNC1=O [LOPINAVIR]	–	–	–	–	–	–	–	–	–	< 5.00	–
CC(C)c1nc(CN(C)C(=O)N[C@H](C(=O)N[C@@H](Cc2ccccc2)C[C@H](O)[C@H](Cc2ccccc2)NC(=O)OCc2cncs2)C(C)C)cs1 [RITONAVIR]	29	7	>141	1386	14	79	79	26.7	3	–	–
